This is an account of results in PMC6301076 (Bioorganic & medicinal chemistry letters, 2018).

Series [1] deals with S. mansoni. The settings on record: cited from earlier work; for single oral dose ED50: S. mansoni mouse model.
The subject of series [2] is cultured adult S. mansoni. The settings on record: cited from earlier work.
Series [3] is described as follows: Aqueous solubility by nephelometry. It is filed as physicochemical. To be noted: concentration range; for Sol2.0: 0.01 M HCl (approx. pH 2.0); for Sol6.5: pH 6.5 phosphate buffer.
Series [4] is described as follows: Plasma exposure after oral administration to mice. It is filed as in vivo. The settings on record: 100 mg/kg, plasma concentration versus time profile.
Another series deals with schistosomula (NTS). To be noted: 10 μM concentration; cited from earlier work.
For series [5] the following is noted: after 100 mg/kg oral dose of Ro 13-3978 to mice; cited from earlier work.
Series [6] is described as follows: In vitro intrinsic clearance in human liver microsomes. It is filed as in vitro ADME. To be noted: absence of co-factor. In a few lines: (§1)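 Test compound incubated with human or mouse liver microsomes. Control incubations without NADPH detect cofactor-independent degradation, such as by non-specific microsomal esterases. Read-out is intrinsic clearance, also expressed as in vitro half-life.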

The nature of series [7]: In vitro intrinsic clearance in mouse liver microsomes. It is filed as in vitro ADME. The settings on record: absence of co-factor. An outline of the steps:
as §1
On the technique in general: Liver microsomes are vesicles of endoplasmic reticulum, rich in cytochrome P450 enzymes.

The subject of series [8] is S. mansoni. The series is described as follows: In vivo antischistosomal activity in S. mansoni-infected mice. The settings on record: 1 × 100 mg/kg po.

Structures are written as SMILES. Where “and” joins values, the source holds several entries; their conditions need not be identical. Equal values may be shown once. Read-outs that look alike come from different tables or passages of the source. Marks after values point to notes of the source that are not given here. Bounds are passed on as bounds.

For `CC1(C)NC(=O)N(c2ccc(F)c(C(F)(F)F)c2)C1=O` [Ro 13-3978, reference compound], the “single oral dose ED50” value with S. mansoni [1] is on record as 15 mg/kg. The “effect on cultured adult S. mansoni” value in series [2] was “little effect”.
In turn, `CC(C)(NC(=O)Nc1ccc(F)c(C(F)(F)F)c1)C(=O)O` [compound 2] returned a Sol2.0 in series [3] of 25 to 50 µg/mL. The oral absorption entry in series [4] is “rapid and extensive absorption”. Also, the “S. mansoni WBR” value with S. mansoni [1] (1 × 100 mg/kg po, S. mansoni-infected mice, ref 4 (Wang et al.), 100 mg/kg) was 67% and 67^d %. In addition, the “activity against schistosomula (NTS)” value with schistosomula (NTS) was “no activity”. Moreover, the “activity against cultured adult S. mansoni” value in series [2] (10 μM concentration) is reported as “no activity”. In addition, the “exposure relative to that of Ro 13-3978, based on AUC0-24h” value in series [5] is under 1%.
Molecule `CC(C)(NC(=O)Nc1ccccc1)C(=O)O` [compound 3] had a Sol6.5 in [3] of 50 to 100 µg/mL.
As for `CC(C)(C(=O)O)N1CCCN(c2ccc(F)c(C(F)(F)F)c2)C1=O` [compound 4], in series [3], the Sol2.0 is >100/>100 μg/mL and the Sol6.5 was >100/>100 μg/mL.
As for `CC(C)(CC(=O)Nc1ccc(F)c(C(F)(F)F)c1)C(=O)O` [compound 5], in series [3], the Sol2.0 was 25-50/25-50 μg/mL and the Sol6.5 is 25-50/25-50 μg/mL.
For the molecule `CC(C)(NC(=O)Cc1ccc(F)c(C(F)(F)F)c1)C(=O)O` [compound 6], in series [3], the Sol2.0 lay within 50 to 100 µg/mL and the Sol6.5 is 25 to 50 µg/mL.
With `O=C(O)CNC(=O)Nc1ccc(F)c(C(F)(F)F)c1` [compound 7], in series [3], the Sol2.0 is >100/>100 μg/mL and the Sol6.5 is on record as >100/>100 μg/mL.
As for `O=C(Nc1ccc(F)c(C(F)(F)F)c1)NC1(C(=O)O)CC1` [compound 8], in series [3], the Sol2.0 is listed as >100/>100 μg/mL and the Sol6.5 is >100/>100 μg/mL.
Take `O=C(Nc1ccc(F)c(C(F)(F)F)c1)NC1(C(=O)O)CCC1` [compound 9]: in series [3], the Sol2.0 lay within 50 to 100 µg/mL.
With `CC(C)(C(=O)O)n1c(=O)[nH]c2cc(C(F)(F)F)c(F)cc21` [compound 10], in [3], the Sol2.0 lay in the range of 50 to 100 µg/mL.
On the same count and under the same terms, under `CC(C)(C(=O)O)N1Cc2cc(F)c(C(F)(F)F)cc2NC1=O` [compound 11] stands 50 to 100 µg/mL.
As for `CC(C)(NC(=O)Nc1ccc(F)c(C(F)(F)F)c1)C(N)=O` [compound 12], in series [3], the Sol2.0 is listed as 50-100/50-100 μg/mL and the Sol6.5 is 50-100/50-100 μg/mL.
Consider `CCOC(=O)C(C)(C)NC(=O)Nc1ccc(F)c(C(F)(F)F)c1` [compound 13], for which the Sol2.0 in [3] is 3.1-6.3/3.1-6.3 μg/mL. Besides, in series [3], the Sol6.5 is listed as 3.1-6.3/3.1-6.3 μg/mL. Besides, the “stability in control microsomal incubations” value in series [6] and in series [7] was “underwent non-NADPH mediated degradation” each time. Besides, the “S. mansoni WBR” value in the series with S. mansoni [8] was 70^f %.
For `O=C(C1CCCCC1)N1CC(=O)N2CCc3ccccc3C2C1` (stereo not drawn) [praziquantel, reference compound], the “single oral dose ED50” value in the series with S. mansoni [1] is given as 172 mg/kg.
